Results of several laboratories.
Protocols differ between the studies behind these lines.
Read-out: metabolic stability
Host: human
Matrix: liver microsomes

Compound	concentration	time	pH	microsomal CLint [µL/min/mg]
CN(c1ccc(F)cc1)c1c(-c2ccc(F)cn2)nc2ccccn12	3 µM		pH 7.4	220
O=S(=O)(c1ccc(-c2ccc3nccc(Nc4cnccn4)c3c2)cc1)N1CCOCC1				115
Cc1cc(Nc2ccc(S(F)(F)(F)(F)F)cc2)n2ccnc2n1				7.1
Fc1ccc(Nc2c(-c3ncccc3F)nc3ccccn23)cc1	3 µM		pH 7.4	86
COc1cc2[nH]c(C)c(-c3ccc(OC(F)(F)F)cc3)c(=O)c2cc1Cl	1 µM			< 7
C[C@H](C(=O)NC1Cc2ccccc2C1)c1ccccc1	1 µM	1 h		15
FC(F)(F)c1ccccc1-c1nc(N2CCC(c3ccccn3)C2)c2ccccc2n1 (stereo not shown)				199
Cc1cc(Nc2ccnc3ccc(-c4ccc(S(=O)(=O)N5CCOCC5)cc4)cc23)on1				69.8
CCC(F)(F)c1nc2nc(C)cc(Nc3ccc(C(F)(F)F)cc3)n2n1	1 µM		pH 7.4	< 6
O=S(=O)(c1ccc(-c2ccc3nccc(Nc4ccc5[nH]nnc5c4)c3c2)cc1)N1CCOCC1				52
COc1cc2[nH]c(C)c(-c3ccoc3)c(=O)c2cc1Cl	1 µM			93
CS(=O)(=O)c1ccc(-c2cnc(N)c(-c3ccc(C(F)(F)F)nc3)c2)cc1	1 µM			< 11.6
Cn1ccnc1CNc1nc(-c2ccccn2)nc2ccccc12				24
Fc1ccc(Nc2c(-c3cccc(F)n3)nc3ccccn23)cc1	3 µM		pH 7.4	130
COc1cc2[nH]c(C)c(-c3ccc(-c4ccccc4)cc3)c(=O)c2cc1Cl	1 µM			14
Cc1cc(Nc2ccc(S(F)(F)(F)(F)F)cc2)n2nc(C(C)(F)F)nc2n1	1 µM		pH 7.4	< 6
Cc1noc(C)c1Nc1ccnc2ccc(-c3ccc(S(=O)(=O)N4CCOCC4)cc3)cc12				78.2
CC(C)CCN(c1ccc(F)cc1)c1c(-c2ccccn2)nc2ccccn12	3 µM		pH 7.4	110
COc1ccc(CNc2c(CO)cnc3c(C4CC4)cc(C#N)cc23)cc1Cl				80
CCn1ncc2c(N3CCC(c4ccccn4)C3)nc(-c3ccccn3)nc21 (stereo not shown)				< 1
CCOC(=O)c1c(-c2cc(F)cc(OC)c2)[nH]c2cc(OC)c(F)cc2c1=O	19.8 µM		pH 7.4	50
COc1cc2[nH]c(C)c(-c3ccc(C(F)(F)F)cc3)c(=O)c2cc1Cl	1 µM			< 7
O=C(O)C1CCN(c2nc(-c3ccccn3)nc3ccccc23)C1 (stereo not shown)				9

Compound	concentration	time	pH	microsomal CLint [µL/min/mg]
O=S(=O)(c1ccc(-c2ccc3nccc(Nc4cccnc4)c3c2)cc1)N1CCOCC1				86.3
CCN(CC)CCNC(=O)c1c(C)[nH]c(/C=C2\C(=O)Nc3ccc(F)cc32)c1C	1 µM		pH 7.4	19
COc1cccnc1-c1nc2ccccn2c1Nc1ccc(F)cc1	3 µM		pH 7.4	19
CCOc1ccc2ccc(=O)oc2c1	1 µM		pH 7.4	146
O=S(=O)(c1ccc(-c2ccc3nccc(Nc4cncs4)c3c2)cc1)N1CCOCC1				29.5
CCC(F)(F)c1nc2nc(C)cc(Nc3ccc(S(F)(F)(F)(F)F)cc3)n2n1	1 µM		pH 7.4	< 6
COc1cc2[nH]c(C)c(-c3cc4ccccc4o3)c(=O)c2cc1Cl	1 µM			29
COc1cc(OC)cc(-c2c(-c3ccccn3)nc3n2CCC3)c1	3 µM		pH 7.4	53
CCn1cnc2c(N3CCC(c4ccccn4)C3)nc(-c3ccccn3)nc21 (stereo not shown)				42
O=C(Nc1ccnc(C(F)(F)F)c1)Nc1cccc2c1OC(F)(F)O2				14
COc1cc2[nH]c(C)c(-c3ccc(COc4ccccc4)cc3)c(=O)c2cc1Cl	1 µM			22
Fc1ccc(Nc2c(-c3cc(Cl)ccn3)nc3ccccn23)cc1	3 µM		pH 7.4	160
N#CC1CCN(c2nc(-c3ccccn3)nc3ccccc23)CC1				45
COc1cc2[nH]c(C)c(-c3ccc(C(C)C)cc3)c(=O)c2cc1Cl	1 µM			34
COc1cccc(-c2nc3ccccn3c2Nc2ccc(F)cc2)n1	3 µM		pH 7.4	137
CCc1nnc(Nc2ccnc3ccc(-c4ccc(S(=O)(=O)N5CCOCC5)cc4)cc23)s1				59.3
O=c1[nH]c(=S)n(Cc2ccc(Cl)cc2CNCC(F)(F)F)c2cc[nH]c12				8.2
O=C(N[C@H](Cc1ccccc1)C(=O)Nc1ccccc1N1CCOCC1)c1cccs1	2 µM	40 min	pH 7.4	1370
C[C@H](C(=O)NC1Cc2ccccc2C1)c1ccc(F)cc1	1 µM	1 h		120
Fc1cccc(F)c1-c1nc(N2CCC(c3ccccn3)C2)c2ccccc2n1 (stereo not shown)				114
Cc1cnc(Nc2ccnc3ccc(-c4ccc(S(=O)(=O)N5CCOCC5)cc4)cc23)s1				76.3
N#CC1CCN(c2nc(-c3ccccn3)nc3ccccc23)C1 (stereo not shown)				45
COc1cc2[nH]c(C)c(-c3c(C)noc3C)c(=O)c2cc1Cl	1 µM			< 7
